The source of these data is PubChem BioAssay.

Test [1] is described as follows: Her2 expression decrease, cell viability multiplex – SKBR3 breast tumor cells, AlphaScreen, ATP viability, primary screen (AID 461;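 active = Her2 level under about 52% in both replicate screens, with viability over 70% of control, limit read from the data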;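 as to Her2 level: lower value means less Her2 protein in the cells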;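 as to viability: percent of carrier control wells set as 100% viability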). As to conditions: SKBR3 Her2 protein level, 18-24 h, measured here: SKBR3 viability, ATP luminescence, at 10 µM. A general note: In Alpha technology, singlet oxygen from a donor bead excites a nearby acceptor bead.
Test [2] has as its target Receptor tyrosine-protein kinase erbB-2 (Homo sapiens) (UniProt P04626). The description is as above. As to conditions: 18-24 h, at 10 µM, stronger effect = lower value.
The nature of test [3]: reduced viability of SK-BR-3 breast cancer cells – cell-based, 24 h, human, pilot screen (AID 572;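 active = viability at or below 10% of carrier control in both of two separate runs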;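 also: compound exposure lasted between 18 and 24 h rather than exactly 24 h; 100% = carrier-treated control wells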). As to conditions: SK-BR-3 viability, CellTiter-Glo luminescence, at 10 µM, stronger effect = lower value.
The nature of test [4]: HUVEC growth inhibition – cell-based, human, primary screen (AID 575;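 active = viability at or below 30% in both replicate assays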;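 also: 100% = median of untreated cell wells with 0.1% DMSO on each plate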). The note with it: HUVEC proliferation, CellTiter-Glo luminescence, 72 h; at 10 µM; stronger effect = lower value. The procedure, abridged: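 Assay system: primary human umbilical vein endothelial cells / Buffer or medium: endothelial basal medium with 2% FBS plus growth supplements / Compound dosing: one dose, 10 µM final, 0.1% DMSO / Timing: 72 h treatment at 37 °C / Signal: CTG luminescence / Benchmarks: 32 DMSO-only cell-control wells (high), 32 MePR drug-control wells (low) per plate / Plate: collagen-coated 384-well format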
A general note: In ATP-based viability assays light output follows the ATP content of the culture.

Test [5] in a line: H69AR cell proliferation blockers – human, duplicate replicates, primary screen (AID 580;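 active = viability at or under a set limit in both replicates, limit being median viability minus 3 SD, cut at about 48% in these data, passing the limit was not always enough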;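 also: 100% = mean luminescence of untreated wells and 0% = no signal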). The note with it: H69AR lung tumor cells viability, ATP luminescence, 72 h; at 10 µM; stronger effect = lower value.
Test [6] in a line: MRP1 drug-resistance reversers in H69AR cells – cell-based, doxorubicin co-treatment, pilot screen (AID 601;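 active = viability loss from added drug above about 55%, and viability with drug at most 40%, in both replicates, limit read from the data, passing the limit was not always enough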). The note with it: CellTiter-Glo, 72 h, at 10 µM; for differential viability (reversal): stronger effect = higher value.
A short description of test [7]: yeast transport mutant growth inhibition pilot in 384-well plates, post-Golgi transport modulator project (AID 636; in the data active = inhibition above about 31%). As to conditions: absorbance 615 nm, about 18 h, stronger effect = higher value.
Test [8] can be described thus: growth suppression of yeast trafficking mutant, preliminary HTS, modulators of trafficking downstream of Golgi apparatus project, 1536-format plate, OD 615 nm (AID 637). As to conditions: yeast transport mutant growth, absorbance 615 nm, 18 h; stronger effect = higher value.
[9] abbreviates: H69AR cells + 2 uM doxorubicin, measured here: viability with 2 uM doxorubicin, stronger effect = lower value.
Setting [10] is: H69AR cells, compound alone cytotoxicity.

Activity calls are given as the source filed them. Rule as the data show it, unless noted: active = inhibition above about 30%; inactive = the rest.

Receptor tyrosine-protein kinase erbB-2 (Homo sapiens), sequence (P04626 whole entry, looked up): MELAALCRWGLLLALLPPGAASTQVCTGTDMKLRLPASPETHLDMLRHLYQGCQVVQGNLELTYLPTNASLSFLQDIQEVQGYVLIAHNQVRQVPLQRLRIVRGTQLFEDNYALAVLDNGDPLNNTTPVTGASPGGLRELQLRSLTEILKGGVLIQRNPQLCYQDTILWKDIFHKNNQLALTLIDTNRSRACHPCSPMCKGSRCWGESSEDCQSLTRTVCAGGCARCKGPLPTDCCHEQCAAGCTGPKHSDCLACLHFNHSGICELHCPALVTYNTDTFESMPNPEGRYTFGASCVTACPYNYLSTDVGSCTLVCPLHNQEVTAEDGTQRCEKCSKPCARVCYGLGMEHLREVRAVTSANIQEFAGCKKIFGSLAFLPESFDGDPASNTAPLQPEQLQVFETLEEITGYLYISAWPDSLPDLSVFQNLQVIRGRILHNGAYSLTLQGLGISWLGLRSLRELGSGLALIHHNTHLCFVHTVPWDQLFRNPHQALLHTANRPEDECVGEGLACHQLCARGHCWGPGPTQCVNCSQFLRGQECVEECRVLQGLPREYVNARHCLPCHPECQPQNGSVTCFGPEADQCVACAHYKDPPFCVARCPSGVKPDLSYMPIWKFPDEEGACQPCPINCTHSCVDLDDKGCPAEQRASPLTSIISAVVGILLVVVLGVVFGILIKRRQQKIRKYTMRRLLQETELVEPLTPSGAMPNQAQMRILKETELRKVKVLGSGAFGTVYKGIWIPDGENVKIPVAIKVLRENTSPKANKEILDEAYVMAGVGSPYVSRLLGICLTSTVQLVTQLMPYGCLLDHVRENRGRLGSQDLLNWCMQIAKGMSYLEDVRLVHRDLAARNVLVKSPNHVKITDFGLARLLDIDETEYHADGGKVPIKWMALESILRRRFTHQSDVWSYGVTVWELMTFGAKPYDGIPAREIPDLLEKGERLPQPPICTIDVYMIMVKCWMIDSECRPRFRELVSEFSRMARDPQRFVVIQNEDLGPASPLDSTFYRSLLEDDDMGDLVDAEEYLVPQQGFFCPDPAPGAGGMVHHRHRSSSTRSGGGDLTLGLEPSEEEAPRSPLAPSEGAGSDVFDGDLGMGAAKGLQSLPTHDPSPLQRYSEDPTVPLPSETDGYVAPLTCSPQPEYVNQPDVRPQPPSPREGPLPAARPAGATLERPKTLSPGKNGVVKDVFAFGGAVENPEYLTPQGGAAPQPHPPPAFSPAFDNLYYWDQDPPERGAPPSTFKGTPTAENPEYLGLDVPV

A word on the viability: it is a read-out of living cells in per cent, often relative to untreated cells. What is called inhibition is the change of the read-out against control, counted positive when it falls. In the case of `CCOc1ccc(C(=O)CN2CCN(S(=O)(=O)c3ccc(OC)cc3)CC2)cc1`, the viability in test [1] is 99.5%; in test [3], 99.5% (inactive); in test [4] it was 91.2% (inactive); in test [5], 86.7% (inactive); in test [6] (setting [9]), 94.7%; in test [6] (setting [10]) it was 86.7%. Besides, in test [2], the Her2 level is 88% (inactive). Also, the differential viability (reversal) in test [6] (H69AR cells + 2 uM doxorubicin) is -8.05% (inactive). Besides, the inhibition in test [7] is -3.68% (inactive); in test [8] it was -8.33% (inactive).

On to `Cc1ccc2c(c1)NC(=O)C(CC(=O)NC1CCCCC1C)O2` (stereo not given), for which the viability is 110% in test [1]; 110% (inactive) in test [3]; 103% (inactive) in test [4]; 97.1% (inactive) in test [5]; 101% in test [6] (setting [9]); 97.1% in test [6] (setting [10]). For the same compound, in test [2], the Her2 level is 86.5% (inactive). The differential viability (reversal) in test [6] (H69AR cells + 2 uM doxorubicin) is -3.58% (inactive). Moreover, the inhibition in test [7] was -2.53% (inactive); in test [8], -1.15% (inactive).

Take `c1ccc(-n2cnc3cc(NCc4ccccn4)ccc32)cc1`: the viability is 109% in test [1]; 109% (inactive) in test [3]; 102% (inactive) in test [4]; 86.4% (inactive) in test [5]; 84% in test [6] (setting [9]); 86.4% in test [6] (setting [10]). For the same compound, in test [2], the Her2 level is 90.5% (inactive). Moreover, the differential viability (reversal) in test [6] (H69AR cells + 2 uM doxorubicin) was 2.47% (inactive). Besides, the inhibition in test [7] was -5.27% (inactive); in test [8] it was 2.7% (inactive).

Regarding `Cc1nc2cc(-n3ccc(=O)cc3)ccc2n1-c1ccccc1`, the viability in test [1] is 102%; in test [3], 102% (inactive); in test [4] it was 79.7% (inactive); in test [5], 90.5% (inactive); in test [6] (setting [9]) it was 77.1%; in test [6] (setting [10]) it was 90.5%. Also, the Her2 level in test [2] was 93% (inactive). Besides, the differential viability (reversal) in test [6] (H69AR cells + 2 uM doxorubicin) is 13.4% (inactive). Further, the inhibition in test [7] is -2.93% (inactive); in test [8], -3.49% (inactive).

Regarding `CCOc1cc(C(=O)N2CCN(c3ccccc3)CC2)cc(OCC)c1OCC`, the viability in test [1] is 98.5%; in test [3], 98.5% (inactive); in test [4], 90.1% (inactive); in test [5], 97.2% (inactive); in test [6] (setting [9]), 94%; in test [6] (setting [10]) it was 97.2%. For the same compound, in test [2], the Her2 level was 97% (inactive). For the same compound, the differential viability (reversal) in test [6] (H69AR cells + 2 uM doxorubicin) is 3.12% (inactive). For the same compound, the inhibition is -4.93% (inactive) in test [7] and -5.32% (inactive) in test [8].

Take `CC1=C(C#N)C(c2ccoc2)C(C(=O)OCc2ccccc2)=C(N)S1` (stereo not given): the viability was 100% in test [1]; 100% (inactive) in test [3]; 99.5% (inactive) in test [4]; 91.6% (inactive) in test [5]; 92.4% in test [6] (setting [9]); 91.6% in test [6] (setting [10]). In addition, in test [2], the Her2 level was 88% (inactive). The differential viability (reversal) in test [6] (H69AR cells + 2 uM doxorubicin) is -0.82% (inactive). Besides, the inhibition in test [7] was -3.95% (inactive); in test [8], 0% (inactive).

For the compound `Cn1nc(C(=O)NC2CCCCCC2)ccc1=O`, the viability was 126% in test [1]; 126% (inactive) in test [3]; 101% (inactive) in test [4]; 111% (inactive) in test [5]; 92% in test [6] (setting [9]); 111% in test [6] (setting [10]). In test [2], the Her2 level was 104% (inactive). The differential viability (reversal) in test [6] (H69AR cells + 2 uM doxorubicin) is 19.2% (inactive). In addition, the inhibition in test [7] was -2.6% (inactive); in test [8] it was -0.79% (inactive).

For the compound `CCCCOc1ccc(-c2nnn(CC(=O)NCc3ccco3)n2)cc1`, the viability in test [1] was 82.5%; in test [3], 82.5% (inactive); in test [4] it was 57.3% (inactive); in test [5], 23.9% (active); in test [6] (setting [9]), 54.3%; in test [6] (setting [10]), 23.9%. The Her2 level in test [2] was 81% (inactive). Further, in test [6] (H69AR cells + 2 uM doxorubicin), the differential viability (reversal) is -30.3% (inactive). Also, the inhibition in test [7] is -1.18% (inactive); in test [8], 4.1% (inactive).

On to `CN=Cc1cc(-c2ccccc2)sc1O`, for which the viability was 82% in test [1]; 82% (inactive) in test [3]; 102% (inactive) in test [4]; 90% (inactive) in test [5]; 77% in test [6] (setting [9]); 90% in test [6] (setting [10]). Further, in test [2], the Her2 level is 102% (inactive). In addition, the differential viability (reversal) in test [6] (H69AR cells + 2 uM doxorubicin) is 13% (inactive). Further, the figures for the inhibition in test [7] and in test [8] were 0.41% (inactive) and 32.7% (active), respectively.

On to `C=CCn1c(=O)[nH]c2cc(C(=O)N3CCN(c4cc(C)ccc4C)CC3)ccc2c1=O`, for which the viability in test [1] is 81.5%; in test [3], 81.5% (inactive); in test [4], 71.7% (inactive); in test [5], 41.3% (active); in test [6] (setting [9]), 33.6%; in test [6] (setting [10]), 41.3%. Moreover, in test [2], the Her2 level was 79.5% (inactive). Also, in test [6] (H69AR cells + 2 uM doxorubicin), the differential viability (reversal) was 7.67% (inactive). Also, the inhibition was -6.76% (inactive) in test [7] and -0.83% (inactive) in test [8].

Turning to `COc1ccccc1NC(=O)C(O)C(O)C(=O)Nc1ccccc1OC` (stereo not given), the viability in test [1] is 111%; in test [3], 111% (inactive); in test [4], 116% (inactive); in test [5], 96.1% (inactive); in test [6] (setting [9]), 92.1%; in test [6] (setting [10]), 96.1%. Moreover, the Her2 level in test [2] was 104% (inactive). For the same compound, in test [6] (H69AR cells + 2 uM doxorubicin), the differential viability (reversal) is 4.04% (inactive). Further, the values for the inhibition in test [7] and in test [8] were -7.43% (inactive) and -2.83% (inactive), respectively.

On to `CCOC(=O)c1cccc(NC(=O)CSc2nnc(-c3cccnc3)n2CC)c1`, for which the viability was 88.5% in test [1]; 88.5% (inactive) in test [3]; 101% (inactive) in test [4]; 109% (inactive) in test [5]; 95.2% in test [6] (setting [9]); 109% in test [6] (setting [10]). For the same compound, the Her2 level in test [2] was 95% (inactive). The differential viability (reversal) in test [6] (H69AR cells + 2 uM doxorubicin) was 13.3% (inactive). The values for the inhibition in test [7] and in test [8] were -4.67% (inactive) and 0% (inactive), respectively.

For the compound `O=C(NCCc1ccccc1)C1CCN(S(=O)(=O)N2CCC3(CC2)OCCO3)CC1`, the viability in test [1] was 102%; in test [3], 102% (inactive); in test [4], 88.5% (inactive); in test [5], 99.3% (inactive); in test [6] (setting [9]), 88.4%; in test [6] (setting [10]) it was 99.3%. The Her2 level in test [2] was 88.5% (inactive). In test [6] (H69AR cells + 2 uM doxorubicin), the differential viability (reversal) was 10.9% (inactive). For the same compound, the inhibition is -2.37% (inactive) in test [7] and 0.16% (inactive) in test [8].

As to `COc1cc(NC2=CC(=O)CC(C)(C)C2)cc(OC)c1`, the viability in test [1] was 77%; in test [3] it was 77% (inactive); in test [4] it was 85.5% (inactive); in test [5], 96.8% (inactive); in test [6] (setting [9]) it was 90.6%; in test [6] (setting [10]) it was 96.8%. Also, the Her2 level in test [2] was 133% (inactive). Moreover, in test [6] (H69AR cells + 2 uM doxorubicin), the differential viability (reversal) was 6.11% (inactive). Further, the inhibition in test [7] is 0.26% (inactive); in test [8], -7.17% (inactive).
